# CHRM5 antagonist = human M5 muscarinic receptor antagonists, primary screen, CHO cells, Fluo-8 calcium fluorescence; AID 624040, 2012; inhibition, % at 3 µM; 360,000 tested, 0.59% active; CHO-hM5 cells, ACh EC80; Muscarinic acetylcholine receptor M5 (Homo sapiens), P08912;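 active means inhibition above a per-plate cutoff, the mean of that plate's test compounds plus 3 SD, cut at about 27% in these data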;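 further: 0% = acetylcholine EC80 with DMSO and 100% = DMSO without agonist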
# M5 PAM = human M5 muscarinic receptor positive allosteric modulators, primary screen, CHO-K1 cells, Fluo-8 calcium fluorescence; CHO-K1 hM5, ACh EC20 PAM; 0% = ACh EC20, 100% = ACh EC100; activation, % at 3 µM; Muscarinic acetylcholine receptor M5 (Homo sapiens), P08912; 360,000 tested, 0.3% active;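 active means activation above the run cutoff, the mean activation of all test compounds plus 3 SD, cut at about 18% in these data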
#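 Assay system: CHO-K1 hM5 cells / Incubation: Fluo-8 loading 80 min at 37 °C plus 30 min room temperature / Technique: Fluo-8 calcium dye fluorescence, kinetic read / Repeats: single replicate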
# M4 PAM = human M4 muscarinic receptor positive allosteric modulators, primary screen, CHO-K1 cells, Fluo-8 calcium fluorescence; 360,000 tested, 0.4% active; activation, % at 3 µM; CHO-K1 hM4/Gqi5, ACh EC20; 0% = ACh EC20, 100% = maximal ACh; Muscarinic acetylcholine receptor M4 (Homo sapiens), P08173; AID 624126, 2012;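 active means activation above its plate's cutoff, the mean activation of sample wells plus 3 SD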
# Target sequence (P08173 whole entry, looked up): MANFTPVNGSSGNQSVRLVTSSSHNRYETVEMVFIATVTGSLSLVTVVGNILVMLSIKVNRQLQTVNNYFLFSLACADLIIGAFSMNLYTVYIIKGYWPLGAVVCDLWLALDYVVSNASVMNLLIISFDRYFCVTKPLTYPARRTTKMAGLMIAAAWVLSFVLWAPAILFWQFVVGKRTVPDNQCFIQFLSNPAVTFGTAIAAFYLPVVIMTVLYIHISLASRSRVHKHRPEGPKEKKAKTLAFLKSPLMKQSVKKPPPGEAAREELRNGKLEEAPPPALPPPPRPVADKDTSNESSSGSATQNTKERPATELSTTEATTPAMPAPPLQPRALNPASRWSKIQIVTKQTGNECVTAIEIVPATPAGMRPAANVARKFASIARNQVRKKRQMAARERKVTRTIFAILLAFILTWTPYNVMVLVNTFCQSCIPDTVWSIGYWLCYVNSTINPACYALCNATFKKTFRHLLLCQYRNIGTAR
# CHRM4 agonist = human M4 muscarinic receptor agonists, primary screen, CHO-K1 cells, Fluo-8 calcium fluorescence; Muscarinic acetylcholine receptor M4 (Homo sapiens), P08173; CHO-K1 hM4/Gqi5; vehicle 0%, full acetylcholine response 100%; activation, % at 3 µM; 360,000 tested, 0.14% active;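 active means activation above the run mean over all test wells plus 3 SD, cut at about 32% in these data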;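 further: peak over basal fluorescence ratio per well then scaled between controls; 0% = DMSO wells and 100% = acetylcholine at EC100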
# CHRM4 antagonist = human M4 muscarinic receptor antagonists, primary screen, CHO cells, Fluo-8 calcium fluorescence; Muscarinic acetylcholine receptor M4 (Homo sapiens), P08173; CHO-hM4 cells, ACh EC80; inhibition, % at 3 µM; 360,000 tested, 0.73% active; AID 624125, 2012;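 active means inhibition above its plate's cutoff, the mean inhibition of sample wells plus 3 SD, cut at about 27% in these data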;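 further: 0% = acetylcholine EC80 with DMSO and 100% = DMSO without agonist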
# CHRM5 agonist = human M5 muscarinic receptor agonists, primary screen, CHO-K1 cells, Fluo-8 calcium fluorescence. Muscarinic acetylcholine receptor M5 (Homo sapiens), P08912. CHO-K1 hM5 cells; 0% DMSO wells, 100% maximal acetylcholine response. activation, % at 3 µM. AID 624037, 2012. 360,000 tested, 0.19% active;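 active means activation above the run's mean over test compounds plus 3 SD, cut at about 23% in these data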;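 further: signal is peak over basal fluorescence ratio across the kinetic read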
# Numbers without * were called inactive. Rows were chosen to be rich in hits. Some 1.9% of all compounds tested hit in one or more screens of this group.
SMILES,CHRM5 antagonist,M5 PAM,M4 PAM,CHRM4 agonist,CHRM4 antagonist,CHRM5 agonist
c1ccc(Cc2noc(CN3CCCN(C4Cc5ccccc5C4)CC3)n2)cc1,32*,-31,-28,15,51*,-12
O=C1CN(C(=O)NCC(=O)N2CCCC2)c2ccccc2N1,2,-3,2,1,2,-4
O=c1oc2c3c4c(cc2c(C(F)(F)F)c1CCN1CCOCC1)CCCN4CCC3,10,-6,-10,25,29*,10
C/C(=N\NC(=O)c1cc2c(s1)CCC(C)C2)c1ccc[nH]1 (stereo unspecified),2,6,2,41*,1,2
CCN(CC)S(=O)(=O)c1ccc(C(=O)NC(=S)N2CCCCC2C)cc1 (stereo unspecified),4,-3,4,1,-7,1
CCC(C)Nc1nc(-c2ccccn2)nc2ccccc12 (stereo unspecified),-16,6,22*,9,-18,-4
CC(=NNc1nc2ccccc2o1)c1cc2ccccc2cn1,28*,-16,0,11,33*,8
CC(C)CCC1CC(CSC(=N)N)OC1=O (stereo unspecified),-2,21*,2,0,0,-17
Cc1cc(NC(=O)CSc2nc(-c3ccccc3)c(C#N)c(=O)[nH]2)no1,-8,9,21*,-2,-4,-2
O=S(=O)(CCN1CCN(C(c2ccccc2)c2ccccc2)CC1)C(F)(F)F,45*,-22,-15,1,48*,-6
Cc1cc(C)cc(OCC(=O)NNC(=S)NC(=O)C2CC2)c1,28*,-2,9,6,4,-3
CC1(C)CC(NC(=O)c2ccc(-c3ccc([N+](=O)[O-])cc3)o2)CC(C)(C)N1,-8,5,20*,0,3,-6
CCN(CC)S(=O)(=O)c1ccc(N2CCN(c3ccccc3OC)CC2)c(N)c1,30*,-16,-15,18,20,7
O=S(=O)(/N=C(/Nc1cccnc1)c1ccccc1)c1ccc(F)cc1F,5,6,2,0,10,-3
Cn1c(=O)c2c(nc(SCCN3CCCCC3)n2Cc2ccccc2)n(C)c1=O,5,-7,-20,-1,28*,-7
CCCNC(=O)C1(C)CCCN(C(=O)c2ccc(F)c(Cl)c2)C1 (stereo unspecified),2,0,5,0,-9,0
O=C(NCc1ccco1)c1cccc(NS(=O)(=O)c2ccccc2F)c1,21,19*,13,1,18,5
Cc1cc(C)c(-c2c(O)c3cccc4c3n(c2=O)CCC4)c(C)c1,-1,-1,-3,0,0,-6
CC(=O)C(=Cc1ccc(Cl)cc1)C(=O)c1ccccc1,2,22*,-13,2,24,-7
Cc1cc(-c2cn3ccccc3n2)c(C)n1-c1ccccc1,-1,-15,-22,0,41*,-6
OC1CCN(Cc2ccc(OCc3ccccc3)cc2)CC1,-1,3,-10,2,11,-5
Cc1ccc(S(=O)(=O)N2CCCC2C(=O)NCc2ccccc2Cl)cc1 (stereo unspecified),-16,19*,0,1,2,3
C[N+](C)(C)CC(=O)N/N=C/c1c2ccccc2cc2ccccc12,19,-12,1,0,1,32*
CC(=O)c1cccc(CN(C)CC2CCCN(CCc3ccccc3C)C2)c1 (stereo unspecified),81*,-33,-16,2,88*,-23
O=c1ccc2cc(O)c(O)cc2o1,4,-12,-2,0,3,25*
SMILES,CHRM5 antagonist,M5 PAM,M4 PAM,CHRM4 agonist,CHRM4 antagonist,CHRM5 agonist
CC(Sc1nnc(C2CC2)n1Cc1ccccc1)C(=O)N1CCNC1=O (stereo unspecified),-4,5,3,1,-3,0
O=C(NNC(=S)NC(=O)C12CC3CC(CC(C3)C1)C2)c1ccncc1,12,-16,-29,76*,12,28*
Cc1c(C)n(Cc2ccc(Cl)cc2)c2ccc(C(=O)NCCN3CCOCC3)cc12,16,-1,-13,4,-5,-8
O=C(Nc1cccc(Cl)c1)NC1CCN(C2CCCCC2)C1 (stereo unspecified),14,4,-7,3,20,-11
CCOC(=O)c1ccc(NC(=O)Nc2nc3ccccc3s2)cc1,6,-12,-15,1,61*,0
CC1(C#CC[N+]2(C)CCCCC2)CCC2C(O1)c1ccccc1OC2(C)C (stereo unspecified),88*,-35,-30,84*,79*,76*
Cn1c(SCC(=O)N2CCOCC2)nc2cccnc21,-18,21*,-2,1,4,-3
CCCNC(=O)C1(C)CCN(C(=O)c2oc3ccccc3c2C)C1 (stereo unspecified),1,-8,5,5,-18,-1
COC(=O)c1ccc(CN2CCC(Oc3cccc(C(=O)N4CCCC4)c3)CC2)cc1,80*,-16,-16,4,95*,-7
CN(C)S(=O)(=O)c1cccc(C(=O)OCC(=O)c2c(N)n(C)c(=O)n(C)c2=O)c1,6,-2,2,4,-8,-1
CCn1c(SCC(=O)N2CCC(C)CC2)nc2c(c1=O)SCC2,11,1,16,-2,-15,-3
O=[N+]([O-])c1ccc2c(c1)C(O)n1nc(-c3ccc(Cl)cc3Cl)nc1S2 (stereo unspecified),0,25*,7,1,-18,-3
COc1cccc(N2CCN(c3ccc([N+](=O)[O-])cn3)CC2)c1,22,11,17*,1,-1,-1
CCOC(=O)/C(=C/C=C1\Sc2ccccc2N1CC)C(C)=O,23,-16,-9,18,14,47*
CCN1CCN(Cc2cccc(Oc3ccc(Cl)cc3)c2)CC1,19,-14,-30,5,18,-6
CN1CCC(=NNC(=O)CN(c2ccccc2)S(=O)(=O)c2ccccc2)CC1,18,-1,-1,14,-7,-4
O=C(O)c1ccc(NC(=O)C2(c3ccccc3)CCCC2)cc1,6,3,4,0,-5,-3
Cc1ccnc2nc(C(=O)NC3=NCCS3)nn12,-6,-2,26*,2,-21,-3
